Experimental findings from article PMC9076653 (RSC Advances, 2019) are described below.

In data set [1] the test system is A549. In words: MTT cell growth inhibition assay, A549. The following applies: Homo sapiens, A549, 72 h, read-out: IC50 A549. Format: cell-based. In short, it runs like this:
(§1)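 MTT assay. Seeding per well was 3 × 10^3 for cancer cells, 4 × 10^3 for HUVEC and 8 × 10^3 for HL7702. Test compound was added after adherence and incubated 72 h. MTT (5 mg mL−1 stock) was added for a further 4 h at 37 °C, formazan was dissolved in DMSO, and absorbance was read at 570 nm. Inhibition was calculated relative to controls, and IC50 is the concentration giving 50% growth inhibition.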

Data set [2] deals with HL7702. In words: MTT cell growth inhibition assay, HL7702. Type of data set: cell-based. The following applies: Homo sapiens, L02, 72 h, read-out: IC50 HL7702. In short, it runs like this: as §1
Data set [3] has as its system HUVEC. In words: MTT cell growth inhibition assay, HUVEC. Type of data set: cell-based. The following applies: Homo sapiens, 72 h, read-out: IC50 HUVEC. In short, it runs like this: as §1
Data set [4] concerns Hsp90 client proteins (Her2, AKT, CDK4) and Hsp70 in MDA-MB 231 cells. In words: Western blot assay of Hsp90 inhibition in cellular system. Type of data set: cell-based, human. The following applies: 0.5 μM. In short, it runs like this:
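MDA-MB 231 cells were treated with or without test compound over different time courses. Cells were lysed in ice-cold Tris-HCl (pH 7.4) buffer with Triton, EDTA/EGTA, phosphatase and protease inhibitors, then boiled 10 min in SDS loading buffer. Proteins were separated by 8–12% SDS-PAGE and transferred to PVDF. Membranes were blocked in 5% BSA in PBS-Tween for 1 h, incubated with primary antibodies overnight at 4 °C, and detected with peroxidase-conjugated anti-rabbit or anti-mouse secondary antibodies and ECL.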
(A western blot detects proteins with antibodies after separation by electrophoresis.)

Data set [5] has as its system SW480. In words: MTT cell growth inhibition assay, SW480. Format: cell-based. Conditions: Homo sapiens, SW480, 72 h, read-out: IC50 SW480. In short, it runs like this: as §1
The subject of data set [6] is A431. In words: MTT cell growth inhibition assay, A431. Format: cell-based. Conditions: Homo sapiens, A-431, 72 h, read-out: IC50 A431. In a few lines: as §1
Data set [7] concerns MDA-MB-231. In words: MTT cell growth inhibition assay, MDA-MB-231. The following applies: Homo sapiens, MDA-MB-231, 72 h, read-out: IC50 MDA-MB-231. Type of data set: cell-based. In a few lines: as §1
For data set [8], the system named is HepG2. In words: MTT cell growth inhibition assay, HepG2. Format: cell-based. The following applies: Homo sapiens, HepG2, 72 h, read-out: IC50 HepG2. In short, it runs like this:
as §1

Data set [9] in a line: In vivo hepatotoxicity assay. Further details: species or system Kunming mice. The following applies: mice. In a few lines:
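Female Kunming mice (4–6 weeks) were randomised into three groups of three: vehicle control, or test compound or parent ansamycin at 10 mg kg−1. They were injected once daily for three consecutive days. Serum AST and ALT were then measured with spectrophotometric kits and reported in U L−1.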

The test system of data set [10] is BGC-823. In words: MTT cell growth inhibition assay, BGC-823. Format: cell-based. The following applies: Homo sapiens, BGC-823, 72 h, read-out: IC50 BGC-823. In a few lines:
as §1

For data set [11], the system named is HeLa. In words: MTT cell growth inhibition assay, HeLa. Format: cell-based. The following applies: Homo sapiens, 72 h, read-out: IC50 HeLa. In a few lines:
as §1

For data set [12], the system named is MDA-MB-231 xenograft. In words: In vivo antitumor assay, MDA-MB-231 xenograft model. The following applies: 10 mg kg^−1 via caudal vein every three days, 15 days. Further details: species or system nude mice. In short, it runs like this:
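Female athymic nude mice (6–7 weeks) first received 5 × 10^6 logarithmic-phase MDA-MB-231 cells s.c. in physiological saline. After two weeks, tumour fragments were implanted into the right flank. At a mean tumour volume of 100 mm3, mice were randomised (6 per group) and dosed 10 mg kg−1 via the tail vein every three days for 15 days. Vehicle was 5% glucose with 1% DMSO and 2% lecithin; a reference Hsp90 inhibitor served as positive control. Calipers were used every three days, with V = length × width²/2. TGI came from final tumour weights, and T/C from mean RTV (Vt/V0). Student's two-tailed t test was used, P < 0.05.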

Setting [13] is: 10 mg kg^−1, injected once a day for three days, blood serum.

Molecules are shown by their SMILES. “And” between values parts separate entries of the source, which are not always exact repeats. Identical values can stand only once.

For orientation: IC50 means the concentration that gives 50% inhibition. For the compound `COC1=C2C[C@@H](C)C[C@H](OC)[C@H](O)[C@@H](C)/C=C(\C)[C@H](OC(N)=O)[C@@H](OC)/C=C\C=C(/C)C(=O)NC(=CC1=O)C2=O` [GA, Geldanamycin], the IC50 is 91 ± 7 nM in [1]; 133 ± 20 nM in data set [2]; 18 ± 3 nM in data set [3]; 298 ± 34 nM in data set [5]; 45 ± 6 nM in data set [6]; 59 ± 13 nM in [7]. The 50% inhibitory concentration (IC50) in data set [8] was 45 ± 7 nM; in [10], 40 ± 8 nM; in data set [11], 731 ± 53 nM. The “levels of Hsp70” value in [4] is listed as “markedly increased”. This compound also gave an ALT in data set [9] (setting [13]) of 273.0 ± 25.3 U L^−1. The compound further had an AST in data set [9] (setting [13]) of 317.2 ± 39.1 U L^−1. Besides, the “AST and ALT levels versus vehicle control group” value in [9] (10 mg kg^−1, three days) was “significantly higher”.

By T/C is commonly meant the result in the treated group divided by that in the control group, in per cent. One may read the TGI as the reduction of tumour growth relative to the control group. Lower therefore signals a weaker effect on the tumour. As to `C=CCNC1=C2C[C@@H](C)C[C@H](OC)[C@H](O)[C@@H](C)/C=C(\C)[C@H](OC(N)=O)[C@@H](OC)/C=C\C=C(/C)C(=O)NC(=CC1=O)C2=O` [Compound 17-AAG, 17-allylamino-17-demethoxygeldanamycin], the half-maximal inhibitory concentration (IC50) is 87 ± 6 nM in data set [1]; 105 ± 7 nM in [2]; 271 ± 38 nM in data set [3]; 614 ± 85 nM in data set [5]; 72 ± 4 nM in data set [6]; 324 ± 76 nM in data set [7]. For the same compound, the IC50 turned out to be 82 ± 16 nM in data set [8], 725 ± 99 nM in [10] and 112 ± 18 nM in data set [11]. The “levels of Hsp70” value in data set [4] is reported as “markedly increased”. Further, the T/C in [12] (relative tumor volume) is 41.9% and 41.9 ± 11.3%. In addition, the TGI in data set [12] (tumor weight) is 55.1% and 55.1 ± 5.5%.
